Measured values gathered from unrelated publications.
CDK2 with cyclin A: Cyclin-dependent kinase 2, with cyclin A (CDK2, Homo sapiens, UniProt P24941)
CDK2 with cyclin E: Cyclin-dependent kinase 2, with cyclin E (CDK2, Homo sapiens, UniProt P24941)
CDK2: Cyclin-dependent kinase 2 (CDK2, Homo sapiens, UniProt P24941)

Cn1cc(-c2cccc(N3CCc4c(sc5c4CC(C)(C)C5)C3=O)c2CO)cc(Nc2ccncn2)c1=O has an inhibition of -4% (CDK2 with cyclin A; enzyme activity, inhibitor; 1 µM).
The remaining signal of O=c1[nH]c2ccccc2n1C1CCN(Cc2ccc(-c3[nH]c4cc5ncnc5cc4nc3-c3ccccc3)cc2)CC1 is reported as 95.6% (CDK2 with cyclin E; cell-free assay; 0.5 µM).
COc1ncccc1-c1cnn2ccc(N3CCN(C(=O)OC(C)C)CC3)nc12 gave a remaining binding of 99% (CDK2; binding, competition with immobilised ligand; 1 µM).
Cc1ncc(C)n2nc(/C=C/c3nc(N4CCCC4)cc(N4CCOCC4)n3)nc12 gave an inhibition of -3% (CDK2 with cyclin A; enzyme activity, inhibitor; 10 µM).
C#Cc1n[nH]c2c(-c3cn([C@@H](C)c4ccccc4)c(=O)[nH]c3=O)cc(F)cc12 has an inhibition of 6.3% (CDK2 with cyclin A; enzyme activity, inhibitor; 0.1 µM).
With N#CC1(c2ccccn2)CCN(Cc2cc(C(=O)O)c(=O)n3ccccc23)CC1 the remaining binding was 100% (CDK2; cell-free assay, competition with immobilised ligand; 1 µM).
CC(C)(C)c1cc(C=C(C#N)C#N)cc(Br)c1O gave a remaining activity of 77.6% (CDK2 with cyclin E; enzyme activity, inhibitor; 0.5 µM).
Nc1ncc(-c2nc(N3CCOCC3)nc(N3CCOCC3)n2)c(C(F)F)n1 gave a remaining binding of 100% (CDK2; binding, competition with immobilised ligand; 10 µM).
Cn1cc(-c2cc(F)cc(N3CCn4c(cc5c4CCCC5)C3=O)c2CO)cc(Nc2ccc(N3CCN(C4COC4)CC3)cn2)c1=O gave an inhibition of 7% (CDK2 with cyclin A; enzyme activity, inhibitor; 0.1 µM).
With O=C(Nc1cccnn1)N1CCN([C@@H]2CCOc3cc(C(F)(F)F)ccc32)CC1 the inhibition was 3% (CDK2 with cyclin E; cell-free assay, inhibitor; 20 µM).
Cn1cncc1[C@@](O)(COc1ccc(C#N)cc1-c1ccc(OC(F)(F)F)cc1)c1ccc(C#N)cc1 has a remaining binding of 89% (CDK2; cell-free assay, competition with immobilised ligand; 1 µM).
